From ChEMBL document CHEMBL1155202, “Synthesis and anticancer activity of novel 3,4-diarylthiazol-2(3H)-ones (imines)” (Bioorg Med Chem Lett, 2009) come the findings set out here.

A value given as a limit tells only on which side of the number the result lay.

In one assay the test system is SMMC-7721. Briefly: Anticancer activity against human SMMC7721 cells after 72 hrs. Format: functional, cell-based. As to conditions: SMMC-7721, 72 h. The essentials:
(§1)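 Solid human tumour lines (liver Bel-7402, HepG2, SMMC-7721; breast MCF-7; pancreatic SW-1990; colon HCT116) were exposed to compounds. IC50 was taken as the concentration inhibiting 50% of cell proliferation. CA-4 served as positive control.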

A further assay relates to SW1990. The assay can be described thus: Anticancer activity against human SW1990 cells after 72 hrs. In kind it is functional, cell-based. As to conditions: SW1990, 72 h. In outline:
as §1

For the next assay, the system named is MCF7. Briefly: Anticancer activity against human MCF7 cells after 72 hrs. As to conditions: MCF7, 72 h. Format: functional, cell-based. The essentials: as §1
For the next assay, the system named is CCRF-CEM. The assay can be described thus: Anticancer activity against human CCRF-CEM cells after 72 hrs. Format: functional, cell-based. The essentials:
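CEM human leukemia cells were exposed to compounds. IC50 was defined as the concentration required to inhibit 50% of cell proliferation.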

Assay [1] has as its system HepG2. The assay can be described thus: Cell cycle arrest in human HepG2 cells assessed as increase in G2/M phase cells after 20 hrs by flow cytometry using propidium iodide staining. In kind it is functional, cell-based. As to conditions: for EC50: HepG2, 20 h. The essentials:
(§2)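 HepG2 cells were left untreated or treated with compounds across a dose range for 20 h at 37 °C. CA-4 served as positive control. Cell-cycle phase distribution (G1, S, G2/M fractions) was then analysed by flow cytometry.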

For assay [2], the system named is HepG2. The assay can be described thus: Anticancer activity against human HepG2 cells after 72 hrs. In kind it is functional, cell-based. As to conditions: HepG2, 72 h. In outline:
as §1

In a further assay the test system is Bel-7402. The assay can be described thus: Anticancer activity against human Bel7402 cells after 72 hrs. As to conditions: Bel-7402, 72 h. In kind it is functional, cell-based. In outline: as §1
In the next assay the test system is HCT-116. Briefly: Anticancer activity against human HCT116 cells after 72 hrs. In kind it is functional, cell-based. As to conditions: HCT-116, 72 h. The essentials:
as §1

Assay [3] has as its system HepG2. Briefly: Ratio of Compound EC50 to Combrestatin A4 EC50 for cell cycle arrest in human HepG2 cells assessed as increase in G2/M phase cells after 20 hrs by flow cytometry using propidium iodide staining. In kind it is functional.
Assay [4] has as its system HepG2. Briefly: Cell cycle arrest in human HepG2 cells assessed as decrease in G1 phase cells after 20 hrs by flow cytometry using propidium iodide staining. Format: functional, cell-based. In outline: as §2
The subject of assay [5] is HepG2. The assay can be described thus: Cell cycle arrest in human HepG2 cells assessed as decrease in S phase cells after 20 hrs by flow cytometry using propidium iodide staining. In kind it is functional, cell-based. In outline:
as §2
On the technique in general: Flow cytometry measures light scatter and fluorescence of single cells or particles in a stream.

For the compound `COc1ccc(/C=C\c2cc(OC)c(OC)c(OC)c2)cc1O` [COMBRETASTATIN A4], the IC50 – broadly, the concentration that gives 50% inhibition – with SMMC-7721 turned out to be 0.29 µM; in the assay with SW1990, 0.25 µM; with MCF7, 0.03 µM; in the assay on CCRF-CEM, 0.002 µM; in the assay on HepG2 [2], 0.006 µM; in the assay with Bel-7402, 1.72 µM. For the same compound, in the assay on HCT-116, the IC50 turned out to be 0.006 µM. Moreover, in the assay with HepG2 [1], the 50% effective concentration (EC50) – broadly, the concentration needed to bring the measured effect to its halfway point – was under 0.03 µM.
As to `COc1ccc(-c2csc(=N)n2-c2cc(OC)c(OC)c(OC)c2)cc1`, inhibition in the assay on CCRF-CEM was half-maximal at 1.5 µM (IC50). This counts as single-digit micromolar.
The same measure, in the same setting: to `COc1ccc(-n2c(-c3cc(OC)c(OC)c(OC)c3)csc2=O)cc1` belongs 14.9 µM.
Still for that read-out and setting: next, `COc1ccc(-n2c(-c3cc(OC)c(OC)c(OC)c3)c(Cl)sc2=O)cc1[N+](=O)[O-]`: over 20 µM; `COc1ccc(-c2c(Cl)sc(=O)n2-c2cc(OC)c(OC)c(OC)c2)cc1`: over 20 µM.
As to `COc1ccc(-c2c(Cl)sc(=O)n2-c2cc(OC)c(OC)c(OC)c2)cc1N`, the IC50 in the assay on SMMC-7721 came out at 118 µM; in the assay on SW1990, 56.7 µM; in the assay with MCF7, 52.5 µM; in the assay with CCRF-CEM it was 0.12 µM; with HepG2 [2], 96 µM; in the assay with Bel-7402, 23.4 µM. Further, the concentration for half-maximal inhibition (IC50) with HCT-116 amounted to 85.1 µM. Also, the EC50 in the assay with HepG2 [1] was over 250 µM.
For the compound `COc1ccc(-c2c(Cl)sc(=O)n2-c2cc(OC)c(OC)c(OC)c2)cc1[N+](=O)[O-]`, in the assay on CCRF-CEM, the IC50 came to 7.5 µM.
For `COc1ccc(-n2c(-c3cc(OC)c(OC)c(OC)c3)csc2=N)cc1`, in the assay on CCRF-CEM, inhibition was half-maximal at 13.2 µM (IC50).
Still for that read-out and setting: next, `COc1ccc(-n2c(-c3cc(OC)c(OC)c(OC)c3)c(Cl)sc2=O)cc1N`: 16.2 µM.
Turning to `COc1ccc(-c2csc(=O)n2-c2cc(OC)c(OC)c(OC)c2)cc1[N+](=O)[O-]`, the 50% inhibitory concentration (IC50) in the assay with CCRF-CEM amounted to 8.2 µM. Against the preceding compound, the IC50 is about 2-fold lower.
On the same count and under the same terms, to `COc1ccc(-c2csc(=O)n2-c2cc(OC)c(OC)c(OC)c2)cc1` belongs 1.8 µM.
The same measure, in the same setting: to `COc1ccc(-n2c(-c3cc(OC)c(OC)c(OC)c3)csc2=O)cc1N` belongs 10.1 µM; to `COc1ccc(-c2csc(=N)n2-c2ccc(OC)cc2)cc1`, over 20 µM; to `COc1ccc(-n2c(-c3cc(OC)c(OC)c(OC)c3)csc2=O)cc1[N+](=O)[O-]`, 2.7 µM.
On the same count and under the same terms, next, `COc1ccc(-n2c(-c3cc(OC)c(OC)c(OC)c3)c(Cl)sc2=O)cc1`: 13.8 µM.
Regarding `COc1ccc(-c2csc(=O)n2-c2cc(OC)c(OC)c(OC)c2)cc1N`, the IC50 with SMMC-7721 is 7.4 µM; with SW1990 it was 20.3 µM; in the assay with MCF7, 4.4 µM; with CCRF-CEM, 0.24 µM; with HepG2 [2] it was 4.5 µM; in the assay on Bel-7402, 3.3 µM. The IC50 in the assay on HCT-116 turned out to be 3.4 µM. The “Ratio EC50” value in the assay on HepG2 [3] was 130. The Activity result in the assay on HepG2 [4], in the assay on HepG2 [1] and in the assay on HepG2 [5] was “Dose-dependent effect” throughout. In addition, in the assay with HepG2 [1], the EC50 is 3.89 µM.
